In ChEMBL document CHEMBL5316278, “Chemical Blockage of the Mitochondrial Rhomboid Protease PARL by Novel Ketoamide Inhibitors Reveals Its Role in PINK1/Parkin-Dependent Mitophagy” (J Med Chem, 2023) one finds inhibition and Activity data, which are given here for three molecules.

Calls of active or inactive are those of the source. No cut-off for these calls is given here. *1 amine or outer side, *2 acyl side, *3 side chain or, on linkers, in order; H or OH if unused. Where a SMILES comes first, the peptide text is derived from it. [ ]: non-standard residue; d: D form. The star is where a group is joined. NH(4-phenylbutyl) = c1ccc(CCCCN*)cc1; X1 = C[C@H](N[*:1])C(=O)C(=O)[*:2]

For test [1], the target named is T1, Presenilin-associated rhomboid-like protein, mitochondrial (Homo sapiens) (UniProt Q9H300).
T1 sequence (whole entry): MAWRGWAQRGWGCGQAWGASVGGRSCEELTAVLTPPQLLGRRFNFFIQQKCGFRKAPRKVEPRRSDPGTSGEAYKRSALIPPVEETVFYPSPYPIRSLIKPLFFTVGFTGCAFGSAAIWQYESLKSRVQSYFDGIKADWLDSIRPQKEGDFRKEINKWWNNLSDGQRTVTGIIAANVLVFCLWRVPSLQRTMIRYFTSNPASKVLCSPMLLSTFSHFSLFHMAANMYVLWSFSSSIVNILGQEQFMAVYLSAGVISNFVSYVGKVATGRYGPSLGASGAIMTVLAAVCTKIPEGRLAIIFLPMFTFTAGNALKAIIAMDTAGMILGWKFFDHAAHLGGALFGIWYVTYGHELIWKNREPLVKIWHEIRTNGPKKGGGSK
As to the kind of experiment: Inhibition of human PARL expressed in human T-REx-293 cells overexpressing PINK1 transfected with HA-Parkin-IRES-GFP assessed as increase in Parkin level in mitochondrial fraction at 5 uM incubated for 22 hrs by immunoblot analysis. Type of test: mitochondria. The method in brief:
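PINK1-induced HEK293 T-REx cells were transiently transfected with HA-Parkin-IRES-GFP (100 ng per 6-well, linear PEI). They were treated for 22 h, with DMSO, CCCP (10 μM, 3 h) and Antimycin A (30 μM, 3 h) as comparators. Cells were fractionated into cytosolic and mitochondrial fractions and immunoblotted (AIF, β-actin controls); n = 3, unpaired t-test.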
On the technique in general: In western blotting, separated proteins are transferred to a membrane and probed.

Test [2] addresses T1, Presenilin-associated rhomboid-like protein, mitochondrial (Homo sapiens). As to the kind of experiment: Inhibition of human PARL expressed in human T-REx-293 cells overexpressing PINK1 transfected with mito-mCherry and Parkin-mEGFP assessed as Parkin recruitment in mitochondria at 5 uM incubated for 3 hrs by fluorescence based microscopic analysis. The method in brief: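 PINK1-induced HEK293 T-REx cells on poly-L-lysine slides were co-transfected with mito-mCherry and Parkin-mEGFP using PEI. Nuclei were stained with Hoechst (1 μg/mL) before treatment, and cells were treated for 3 h alongside DMSO, CCCP and Antimycin A. Parkin colocalisation with mitochondria was judged by fluorescence microscopy and line-scan pixel intensity plots.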

The subject of the next test is HEK-293T. The test can be described thus: Disruption of mitochondrial membrane potential in human HEK293T cells at 5 uM incubated for 3 hrs by JC-1 staining method. Type of test: functional, cell-based.
Test [3] has as its target T1, Presenilin-associated rhomboid-like protein, mitochondrial (Homo sapiens). The test can be described thus: Inhibition of human PARL expressed in human Flp-In-T-REx-293 cells overexpressing PINK1 assessed as stabilization of 62 kDa PINK1 by measuring its inner mitochondrial level at 5 uM incubated for 3 hrs followed by proteinase K treatment by immunoblot analysis. The class given is cell-based. The method in brief: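 PINK1 was induced in HEK293 T-REx cells by doxycycline and treated for 3 h, with DMSO and CCCP as comparators. Mitochondria were isolated at 4 °C in EGTA-free isolation buffer and exposed to proteinase K for 1 h, then PMSF (2.5 mM, 15 min). PINK1 forms were read by immunoblot, with AIF and VDAC as fractionation controls.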

The target is the same in test [4]. As to the kind of experiment: Inhibition of human PARL expressed in human Flp-In-T-REx-293 cells overexpressing PINK1 assessed as stabilization of 66 kDa PINK1 at 0.1 to 30 uM incubated for 8 hrs by immunoblot analysis. The conditions noted are these: dose 0.1-30 µM. The class given is cell-based. The method in brief: (§1)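 HEK293 T-REx cells with inducible PINK1 were grown in DMEM with 10% FBS, GlutaMAX, pyruvate, hygromycin and blasticidin. PINK1 was induced with 0.3 μg/mL doxycycline for 24 h. Cells were treated for 8 h, with DMSO and CCCP (10 μM, 3 h) as comparators. Cleaved PINK1 forms were resolved by immunoblot of whole-cell samples.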

The target is the same in test [5]. As to the kind of experiment: Inhibition of human PARL expressed in human Flp-In-T-REx-293 cells overexpressing PINK1 assessed as stabilization of 53 kDa PINK1 at 0.1 to 30 uM incubated for 8 hrs by immunoblot analysis. The class given is cell-based. The conditions noted are these: dose 0.1-30 µM. The method in brief:
as §1

Test [6] has the same target. As to the kind of experiment: Inhibition of human PARL expressed in human HEK293T cells assessed as stabilization of 66 kDa PINK1 at 5 uM incubated for 8 hrs by immunoblot analysis. The class given is cell-based. The method in brief:
(§2)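 Parental HEK293T cells (endogenous PINK1) were treated for 8 h, with DMSO or CCCP as comparators. Mitochondrial membranes were enriched by hypotonic needle lysis, 100,000 × g pelleting and 100 mM Na2CO3 extraction through a sucrose cushion. PINK1 was then read by immunoblot, with VDAC as fractionation control; n = 3, means ± SEM.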

Test [7] has the same target. As to the kind of experiment: Inhibition of human PARL expressed in human Flp-In-T-REx-293 cells overexpressing PINK1 assessed as stabilization of 62 kDa PINK1 at 0.1 to 30 uM incubated for 8 hrs by immunoblot analysis. Type of test: cell-based. The following applies: dose 0.1-30 µM. A digest of the protocol:
as §1

The target is the same in test [8]. As to the kind of experiment: Inhibition of human PARL expressed in human Flp-In-T-REx-293 cells overexpressing PINK1 with OMA1 knockdown assessed as stabilization of 53 kDa PINK1 at 10 uM incubated for 8 hrs by immunoblot analysis. The class given is cell-based. The method in brief:
(§3)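 PINK1-inducible HEK293 T-REx cells were transfected with 20 nM siRNA using RNAiMAX and analysed five days later. PINK1 was induced with doxycycline. Cells were treated for 8 h with 10 μM or DMSO. Read-out was immunoblot, with β-actin as loading control.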

Test [9] has the same target. The test can be described thus: Inhibition of human PARL expressed in human Flp-In-T-REx-293 cells overexpressing PINK1 with OMA1 knockdown assessed as stabilization of 62 kDa PINK1 at 10 uM incubated for 8 hrs by immunoblot analysis. Type of test: cell-based. The method in brief:
as §3

For test [10] the target is unchanged. As to the kind of experiment: Inhibition of human PARL expressed in human Flp-In-T-REx-293 cells overexpressing PINK1 assessed as stabilization of 53 kDa PINK1 at outer mitochondrial membrane at 5 uM incubated for 6 hrs followed by proteinase K treatment by immunoblot analysis. The class given is cell-based. The method in brief: (§4)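 PINK1 was induced in HEK293 T-REx cells (doxycycline 0.3 μg/mL, 24 h), then treated for 6 h. Cells were lysed directly, or mitochondria were isolated by needle lysis and 10,000 × g centrifugation and digested with proteinase K for 30 min, then 2.5 mM PMSF for 15 min. Read-out was immunoblot, with AIF as fractionation control.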

Test [11] shares this target. The test can be described thus: Inhibition of human PARL expressed in human HEK293T cells assessed as stabilization of 62 kDa PINK1 at 5 uM incubated for 8 hrs by immunoblot analysis. Type of test: cell-based. A digest of the protocol:
as §2

Test [12] has the same target. As to the kind of experiment: Inhibition of human PARL expressed in human Flp-In-T-REx-293 cells overexpressing PINK1 assessed as stabilization of 66 kDa PINK1 at outer mitochondrial membrane at 5 uM incubated for 6 hrs followed by proteinase K treatment by immunoblot analysis. The class given is cell-based. The method in brief: as §4

Consider `CCCCCC[C@H]1C(=O)O[C@H](C)[C@H](NC(=O)c2cccc(NC=O)c2O)C(=O)O[C@@H](C)[C@@H]1OC(=O)CC(C)C`, for which, in test [1], the inhibition entry is “Active”. Moreover, in [2], the inhibition result is “inactive”.

On to `N#CC(C#N)=NNc1cccc(Cl)c1`, for which the result in the test with HEK-293T was Active. For the same molecule, in test [1], the inhibition entry was “Active”. Also, in test [3], the inhibition entry was “inactive”.

`CC(=O)N[C@@H](C)C(=O)N[C@H](C(=O)N[C@@H](Cc1ccccc1)C(=O)N[C@@H](CC(C)C)C(=O)N[C@@H](C)C(=O)C(=O)NCCCCc1ccccc1)C(C)C` (Ac-AVFL[X1]-{NH(4-phenylbutyl)}): the inhibition entry in test [4], in test [5] and in test [7] was “Dose-Dependent Effect” throughout. In addition, the inhibition entry in test [6], in test [8], in [9], in [11], in [1] and in test [2] was “Active” throughout. For the same molecule, the inhibition entry in [3] is “Active”. Further, the inhibition result in test [10] and in test [12] was “inactive” each time. For the same molecule, the result with HEK-293T was inactive.
